Results published in ChEMBL document CHEMBL3526053, “Species-dependent uptake of glycylsarcosine but not oseltamivir in Pichia pastoris expressing the rat, mouse, and human intestinal peptide transporter PEPT1” (Drug Metab Dispos, 2012).

Legend:
Format in all cases: ADME
[1] = molecular target: T1, Solute carrier family 15 member 1 (Rattus norvegicus, UniProt P51574); assay: Drug uptake in Pichia pastoris GS115 expressing rat recombinant PEPT1 at 5 uM after 30s by dual-channel liquid scintillation counting analysis in presence of cefadroxil relative to control; conditions: in vivo, 0.5 min
T1 sequence (P51574 whole entry): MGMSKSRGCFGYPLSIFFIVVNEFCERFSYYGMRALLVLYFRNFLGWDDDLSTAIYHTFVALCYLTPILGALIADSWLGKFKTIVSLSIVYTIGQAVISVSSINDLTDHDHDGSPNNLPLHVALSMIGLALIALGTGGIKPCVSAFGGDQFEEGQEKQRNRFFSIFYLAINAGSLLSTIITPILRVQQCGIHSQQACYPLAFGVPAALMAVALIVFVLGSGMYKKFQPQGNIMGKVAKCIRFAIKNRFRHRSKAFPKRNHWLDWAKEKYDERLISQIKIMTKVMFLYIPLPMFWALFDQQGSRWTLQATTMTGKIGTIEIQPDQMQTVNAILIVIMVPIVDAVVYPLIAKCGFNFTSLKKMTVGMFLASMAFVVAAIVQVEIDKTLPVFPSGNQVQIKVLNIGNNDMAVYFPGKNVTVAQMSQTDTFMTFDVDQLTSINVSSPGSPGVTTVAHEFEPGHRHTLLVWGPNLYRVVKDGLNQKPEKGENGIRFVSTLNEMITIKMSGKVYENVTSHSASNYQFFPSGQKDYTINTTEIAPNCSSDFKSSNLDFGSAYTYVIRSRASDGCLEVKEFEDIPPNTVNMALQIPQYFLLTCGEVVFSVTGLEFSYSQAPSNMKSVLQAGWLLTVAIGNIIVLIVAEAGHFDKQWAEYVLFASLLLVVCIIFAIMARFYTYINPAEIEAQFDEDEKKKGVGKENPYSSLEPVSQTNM
Procedure, shortened: (§1)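 [3H]GlySar 5.0 µM final, 30-s uptake at 24°C in 100 mM potassium phosphate pH 6.5, with or without a potential inhibitor at 10 mM. Cells are methanol-induced transformants. Values are vector-subtracted and expressed as percent of buffer control. Mean ± SE (n=3). ANOVA with Dunnett's test.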

[2] = molecular target: T2, Solute carrier family 15 member 1 (Mus musculus, UniProt Q9JIP7); assay: Drug uptake in Pichia pastoris GS115 expressing mouse recombinant PEPT1 at 5 uM after 30s by dual-channel liquid scintillation counting analysis in presence of elacridar relative to control; conditions: 0.5 min; procedure, shortened: as §1
T2 sequence (Q9JIP7 whole entry): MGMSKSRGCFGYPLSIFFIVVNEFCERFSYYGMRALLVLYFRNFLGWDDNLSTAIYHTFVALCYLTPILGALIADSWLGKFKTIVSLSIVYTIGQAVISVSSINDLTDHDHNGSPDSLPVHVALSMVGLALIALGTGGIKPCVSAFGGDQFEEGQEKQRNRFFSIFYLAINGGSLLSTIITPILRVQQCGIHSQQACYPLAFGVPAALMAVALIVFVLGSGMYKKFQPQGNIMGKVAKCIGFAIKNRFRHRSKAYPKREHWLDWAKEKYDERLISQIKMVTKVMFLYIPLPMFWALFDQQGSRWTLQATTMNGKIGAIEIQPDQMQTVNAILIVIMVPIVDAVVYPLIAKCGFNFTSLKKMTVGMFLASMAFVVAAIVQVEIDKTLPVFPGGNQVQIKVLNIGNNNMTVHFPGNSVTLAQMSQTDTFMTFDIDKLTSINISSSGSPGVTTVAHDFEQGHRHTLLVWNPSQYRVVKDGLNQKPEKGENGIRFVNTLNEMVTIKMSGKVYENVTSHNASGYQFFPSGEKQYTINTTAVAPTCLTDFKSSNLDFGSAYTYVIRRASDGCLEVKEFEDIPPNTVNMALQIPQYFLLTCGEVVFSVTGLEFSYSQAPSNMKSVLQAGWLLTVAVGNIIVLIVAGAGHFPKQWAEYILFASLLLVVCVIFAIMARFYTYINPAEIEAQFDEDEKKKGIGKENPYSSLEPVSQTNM

[3] = molecular target: T3, Solute carrier family 15 member 1 (Homo sapiens, UniProt P46059); assay: Drug uptake in Pichia pastoris GS115 expressing human recombinant PEPT1 at 5 uM after 30s by dual-channel liquid scintillation counting analysis in presence of GlyPro relative to control; conditions: 0.5 min; procedure, shortened: as §1
T3 sequence (P46059 whole entry): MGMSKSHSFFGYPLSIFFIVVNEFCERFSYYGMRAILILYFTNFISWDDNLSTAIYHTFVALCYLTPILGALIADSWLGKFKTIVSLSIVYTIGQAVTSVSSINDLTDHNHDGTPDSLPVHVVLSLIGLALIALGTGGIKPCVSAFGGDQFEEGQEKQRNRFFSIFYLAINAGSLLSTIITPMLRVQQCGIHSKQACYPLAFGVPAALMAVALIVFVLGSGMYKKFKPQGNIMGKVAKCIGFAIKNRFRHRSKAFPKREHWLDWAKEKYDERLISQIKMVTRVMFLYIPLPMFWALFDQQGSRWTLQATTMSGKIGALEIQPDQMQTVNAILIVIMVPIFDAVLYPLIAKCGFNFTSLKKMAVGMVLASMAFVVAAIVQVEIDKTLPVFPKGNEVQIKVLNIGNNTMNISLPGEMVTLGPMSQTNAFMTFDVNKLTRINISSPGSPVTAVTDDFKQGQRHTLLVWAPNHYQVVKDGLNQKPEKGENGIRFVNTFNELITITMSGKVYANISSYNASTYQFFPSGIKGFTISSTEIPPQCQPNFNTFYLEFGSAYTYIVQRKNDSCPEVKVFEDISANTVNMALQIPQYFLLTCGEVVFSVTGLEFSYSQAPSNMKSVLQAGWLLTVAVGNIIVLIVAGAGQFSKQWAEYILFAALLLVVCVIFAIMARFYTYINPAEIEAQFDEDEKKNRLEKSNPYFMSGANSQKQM

PEPT1 = molecular target: T4, PEPT1 (Homo sapiens, UniProt P46059); assay: Drug uptake in Pichia pastoris GS115 expressing human recombinant PEPT1 at 5 uM after 30s by dual-channel liquid scintillation counting analysis relative to vector control; conditions: read-out: FC
T4 sequence (P46059 whole entry): T3 sequence (P46059 whole entry)
Procedure, shortened: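 5.0 µM radiolabelled substrate uptake for 30 s at 24°C in pH 6.5 phosphate buffer by induced transformants. Radioactivity is counted by liquid scintillation and normalised to OD600. Results are compared with pPIC3.5K vector-alone cells. Mean ± SE (n=6).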

[4] = molecular target: T2, Solute carrier family 15 member 1; assay: Drug uptake in Pichia pastoris GS115 expressing mouse recombinant PEPT1 at 5 uM after 30s by dual-channel liquid scintillation counting analysis in presence of TEA relative to control; conditions: 0.5 min; procedure, shortened: as §1
[5] = molecular target: T2, Solute carrier family 15 member 1; assay: Drug uptake in Pichia pastoris GS115 expressing mouse recombinant PEPT1 at 5 uM after 30s by dual-channel liquid scintillation counting analysis in presence of cefadroxil relative to control; conditions: 0.5 min; procedure, shortened: as §1
[6] = molecular target: T2, Solute carrier family 15 member 1; assay: Drug uptake in Pichia pastoris GS115 expressing mouse recombinant PEPT1 at 5 uM after 30s by dual-channel liquid scintillation counting analysis in presence of cefazolin relative to control; conditions: 0.5 min; procedure, shortened: as §1
[7] = molecular target: T3, Solute carrier family 15 member 1; assay: Drug uptake in Pichia pastoris GS115 expressing human recombinant PEPT1 at 5 uM after 30s by dual-channel liquid scintillation counting analysis in presence of cephalothin relative to control; conditions: 0.5 min; procedure, shortened: as §1

Drug uptake [1]: 23.1%
Drug uptake [2]: 89.3%
Drug uptake [3]: 3.9%
uptake ratio at 0.5 min, 5 µM (PEPT1): 23
Drug uptake [4]: 83.7%
Drug uptake [5]: 16.7%
Drug uptake [6]: 87.4%
Drug uptake [7]: 84.8%
SMILES: [3H]C(C(=O)O)N(C)C(=O)CN (stereo not drawn)
